A word on the IC50: it is the concentration that inhibits the measured activity by half. By Ki is commonly meant a measure of affinity in units of concentration, obtained from inhibition or displacement.

“Also recorded” adds a separate entry of the source.

This is an account of results in publication PMC4339026 (Biopolymers, 2014).

What all share (assay type): biochemical
In one assay the target is MMP-14 (Homo sapiens, UniProt P50281). The assay is described as follows: Selectivity testing against zinc metalloproteases: MMP-14. Conditions: read-out: IC50 MMP-14; n = 3 Mean ± SD.
Assay [1] addresses T1, meprin β (Homo sapiens, UniProt Q16820).
T1 sequence (Q16820 62-614 limits assumed): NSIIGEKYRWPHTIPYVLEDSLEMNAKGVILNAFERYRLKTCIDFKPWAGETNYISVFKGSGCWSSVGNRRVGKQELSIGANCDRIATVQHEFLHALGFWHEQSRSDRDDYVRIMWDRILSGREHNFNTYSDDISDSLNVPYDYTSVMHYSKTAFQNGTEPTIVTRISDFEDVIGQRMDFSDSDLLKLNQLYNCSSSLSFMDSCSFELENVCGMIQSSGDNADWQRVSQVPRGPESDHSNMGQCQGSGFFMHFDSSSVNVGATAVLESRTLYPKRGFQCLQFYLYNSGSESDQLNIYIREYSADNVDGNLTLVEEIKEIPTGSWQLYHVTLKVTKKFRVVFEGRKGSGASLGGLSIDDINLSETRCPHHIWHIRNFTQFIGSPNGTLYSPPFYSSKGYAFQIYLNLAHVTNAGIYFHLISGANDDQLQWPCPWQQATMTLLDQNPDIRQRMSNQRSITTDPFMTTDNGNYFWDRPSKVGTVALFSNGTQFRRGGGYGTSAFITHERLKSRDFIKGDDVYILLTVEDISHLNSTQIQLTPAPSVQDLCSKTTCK
Nature of the assay: Meprin β inhibition kinetics / enzyme kinetics. The method in brief:
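Trypsin-activated meprin β at 1 nM was run with (MCA)-EDEDED-(K-ε-DNP) 0.5–25 μM plus varying inhibitor concentrations in 50 mM Hepes, 0.01% Brij-35, pH 7.5, at 25 °C. Fluorescence was read at ex 324/em 393 nm. Rates came from the linear portion of the progress curves. Ki and Ki′ came from nonlinear regression with a mixed-inhibition model. Mechanism came from the alpha parameter and was checked with Lineweaver-Burk plots.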

The target in another assay is MMP-8 (Homo sapiens, UniProt P22894). The assay is described as follows: Selectivity testing against zinc metalloproteases: MMP-8. Conditions: read-out: IC50 MMP-8; n = 3 Mean ± SD.
MMP-8, sequence (P22894 101-467, species assumed): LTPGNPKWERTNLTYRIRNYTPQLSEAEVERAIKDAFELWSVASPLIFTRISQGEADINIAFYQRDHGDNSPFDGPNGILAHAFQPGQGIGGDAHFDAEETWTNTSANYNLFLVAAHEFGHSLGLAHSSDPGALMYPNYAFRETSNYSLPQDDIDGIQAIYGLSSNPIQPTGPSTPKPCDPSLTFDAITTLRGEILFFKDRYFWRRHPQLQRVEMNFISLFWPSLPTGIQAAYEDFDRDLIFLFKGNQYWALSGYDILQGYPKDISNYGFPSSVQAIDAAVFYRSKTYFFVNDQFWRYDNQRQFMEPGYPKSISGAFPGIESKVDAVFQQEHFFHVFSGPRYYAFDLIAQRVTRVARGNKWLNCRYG
The next assay deals with MMP-13 (Homo sapiens, UniProt P45452). The assay is described as follows: Selectivity testing against zinc metalloproteases: MMP-13. Conditions: read-out: IC50 MMP-13; n = 3 Mean ± SD.
For another assay, the target named is T2, ADAM10 (Homo sapiens, UniProt O14672).
T2 sequence (O14672 214-748): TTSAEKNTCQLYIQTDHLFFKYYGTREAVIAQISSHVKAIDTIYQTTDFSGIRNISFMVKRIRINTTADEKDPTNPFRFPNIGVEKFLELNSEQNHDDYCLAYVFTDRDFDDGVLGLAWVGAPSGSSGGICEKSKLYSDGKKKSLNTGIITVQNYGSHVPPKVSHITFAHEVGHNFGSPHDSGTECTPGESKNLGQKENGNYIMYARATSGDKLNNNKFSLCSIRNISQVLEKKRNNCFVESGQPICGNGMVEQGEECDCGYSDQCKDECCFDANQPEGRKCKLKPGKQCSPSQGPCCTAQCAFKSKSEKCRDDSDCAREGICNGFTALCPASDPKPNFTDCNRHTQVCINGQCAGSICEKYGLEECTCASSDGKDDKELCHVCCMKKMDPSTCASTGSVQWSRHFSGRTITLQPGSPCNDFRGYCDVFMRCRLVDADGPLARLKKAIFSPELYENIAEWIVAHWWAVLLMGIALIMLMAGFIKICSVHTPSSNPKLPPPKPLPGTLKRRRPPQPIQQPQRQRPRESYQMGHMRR
The assay is described as follows: Selectivity testing against zinc metalloproteases: ADAM10. Conditions: read-out: IC50 ADAM10; n = 3 Mean ± SD.

A further assay has as its target T3, MMP-2 (Homo sapiens, UniProt P08253).
T3 sequence (P08253 110-660): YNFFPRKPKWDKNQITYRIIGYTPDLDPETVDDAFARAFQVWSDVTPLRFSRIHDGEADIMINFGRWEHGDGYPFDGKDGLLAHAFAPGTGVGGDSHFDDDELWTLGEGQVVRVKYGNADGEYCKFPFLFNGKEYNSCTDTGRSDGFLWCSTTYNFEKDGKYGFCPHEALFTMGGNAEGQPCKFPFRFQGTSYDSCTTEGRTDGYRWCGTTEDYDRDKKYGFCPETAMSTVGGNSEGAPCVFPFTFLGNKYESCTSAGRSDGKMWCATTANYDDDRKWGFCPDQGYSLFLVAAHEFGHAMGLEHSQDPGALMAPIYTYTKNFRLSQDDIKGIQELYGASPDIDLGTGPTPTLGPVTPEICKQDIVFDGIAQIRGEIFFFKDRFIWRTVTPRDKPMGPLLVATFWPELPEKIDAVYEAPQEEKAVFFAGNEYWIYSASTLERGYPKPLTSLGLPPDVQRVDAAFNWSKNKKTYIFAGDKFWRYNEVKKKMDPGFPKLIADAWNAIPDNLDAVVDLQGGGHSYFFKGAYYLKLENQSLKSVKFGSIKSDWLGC
The assay is described as follows: Selectivity testing against zinc metalloproteases: MMP-2. Particulars: read-out: IC50 MMP-2; n = 3 Mean ± SD.

Another assay addresses ADAM17 (Homo sapiens, UniProt P78536). Nature of the assay: Selectivity testing against zinc metalloproteases: ADAM17. Conditions: read-out: IC50 ADAM17; n = 3 Mean ± SD.
The next assay concerns the target MMP-9 (Homo sapiens, UniProt P14780). Nature of the assay: Selectivity testing against zinc metalloproteases: MMP-9. Conditions: read-out: IC50 MMP-9; n = 3 Mean ± SD.
In assay [2] the target is T1, meprin β. The assay is described as follows: Meprin β LOPAC pilot screen. Conditions: 18 μM.

MMP-9, sequence (P14780 94-707, species assumed): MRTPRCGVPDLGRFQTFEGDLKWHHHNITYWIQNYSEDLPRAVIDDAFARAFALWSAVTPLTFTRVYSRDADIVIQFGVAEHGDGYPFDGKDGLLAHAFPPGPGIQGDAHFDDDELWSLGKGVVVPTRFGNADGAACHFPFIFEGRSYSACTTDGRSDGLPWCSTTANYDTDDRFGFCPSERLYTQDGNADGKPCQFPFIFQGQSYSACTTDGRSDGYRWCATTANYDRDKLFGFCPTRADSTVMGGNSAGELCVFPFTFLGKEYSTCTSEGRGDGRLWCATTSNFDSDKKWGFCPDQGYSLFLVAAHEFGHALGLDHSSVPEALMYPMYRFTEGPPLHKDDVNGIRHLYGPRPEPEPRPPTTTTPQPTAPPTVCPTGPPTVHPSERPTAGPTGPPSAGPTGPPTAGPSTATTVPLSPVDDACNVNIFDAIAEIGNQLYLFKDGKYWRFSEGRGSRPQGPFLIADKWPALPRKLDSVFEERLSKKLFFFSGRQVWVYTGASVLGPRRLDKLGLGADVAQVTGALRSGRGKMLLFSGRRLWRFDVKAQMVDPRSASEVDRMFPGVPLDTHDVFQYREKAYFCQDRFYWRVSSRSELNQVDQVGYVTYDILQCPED
ADAM17, sequence (P78536 215-824, species assumed): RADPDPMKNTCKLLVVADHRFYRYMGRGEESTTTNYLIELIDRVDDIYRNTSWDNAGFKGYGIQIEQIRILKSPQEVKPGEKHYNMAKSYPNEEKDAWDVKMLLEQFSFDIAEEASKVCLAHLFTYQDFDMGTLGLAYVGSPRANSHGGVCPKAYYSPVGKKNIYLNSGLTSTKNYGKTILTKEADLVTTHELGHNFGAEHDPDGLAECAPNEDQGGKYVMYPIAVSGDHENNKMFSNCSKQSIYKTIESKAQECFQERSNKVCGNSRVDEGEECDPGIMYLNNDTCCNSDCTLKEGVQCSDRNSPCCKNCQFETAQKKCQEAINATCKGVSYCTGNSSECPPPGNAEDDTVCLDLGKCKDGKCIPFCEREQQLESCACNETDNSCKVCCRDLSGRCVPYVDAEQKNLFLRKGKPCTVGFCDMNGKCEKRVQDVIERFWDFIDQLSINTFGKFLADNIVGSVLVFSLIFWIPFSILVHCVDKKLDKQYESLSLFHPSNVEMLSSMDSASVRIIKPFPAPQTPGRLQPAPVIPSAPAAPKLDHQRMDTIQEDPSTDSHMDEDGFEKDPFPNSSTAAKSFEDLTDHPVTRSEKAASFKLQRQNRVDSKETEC

Regarding `O=C(Nc1cc(C(=O)Nc2ccc(S(=O)(=O)O)cc2S(=O)(=O)O)cc(C(=O)Nc2ccc(S(=O)(=O)O)cc2S(=O)(=O)O)c1)Nc1cc(C(=O)Nc2ccc(S(=O)(=O)O)cc2S(=O)(=O)O)cc(C(=O)Nc2ccc(S(=O)(=O)O)cc2S(=O)(=O)O)c1` [NF449, 4,4′,4″,4‴-[Carbonyl-bis[imino-5,1,3-benzenetriylbis-(carbonyl-imino)]]tetrakis(benzene-1,3-disulfonic acid)], the IC50 on MMP-14 was determined as 18 ± 1.5 µM; at MMP-8, 1 ± 0.1 µM; at MMP-13, 40 ± 3 µM; at ADAM10, 1.2 ± 0.1 µM; at MMP-2, 6 ± 0.5 µM; on ADAM17, 4.6 ± 0.3 µM. The concentration for half-maximal inhibition (IC50) at MMP-9 is 8.6 ± 0.7 µM. The “Ki lower than IC50, fold” value at meprin β [1] (meprin β Ki versus HTS IC50) was 3 fold. Also, the “α = Ki/Ki′” value on meprin β [1] (mixed-model inhibition, non-linear regression) is 3.6 ± 4.3. Besides, on meprin β [1] (non-linear regression and Lineweaver-Burke plots), the “mechanism of inhibition of meprin β” value is on record as “mixed competitive/non-competitive inhibition modality; also recorded: competitive mechanism with elements of non-competitive inhibition”. Also, the Ki at meprin β [1] (read-out: Ki meprin β, substrate (MCA)-EDEDED-(K-ε-DNP), mixed inhibition model) was determined as 0.022 ± 0.0096 µM. Besides, at meprin β [2], the “% inhibition meprin β in pilot screen” value is on record as “negative inhibition values”. In addition, the “meprin β LOPAC pilot screen outcome” value at meprin β [2] (hit cutoff 25% inhibition) was “selective hits”.
